Assay results: ChEMBL document CHEMBL1629486, “Antimicrobial, antitumor and 5α-reductase inhibitor activities of some hydrazonoyl substituted pyrimidinones” (Eur J Med Chem, 2010)

Tests used:
Candida albicans = assay: Antimicrobial activity against Candida albicans at 1 to 5 ug/ml by agar well diffusion method; type: functional
How it was run: (§1)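 Agar well diffusion against bacteria and fungi. Inhibition zone is scored beyond the control: ++ 0.6–1.0 cm, + 0.1–0.5 cm, 0 no inhibition.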

Bacillus subtilis = assay: Antimicrobial activity against Bacillus subtilis at 1 to 5 ug/ml by agar well diffusion method; type: functional; how it was run: as §1
Aspergillus fumigatus = assay: Antimicrobial activity against Aspergillus fumigatus at 1 to 5 ug/ml by agar well diffusion method; type: functional; how it was run: as §1
Escherichia coli = assay: Antimicrobial activity against Escherichia coli at 1 to 5 ug/ml by agar well diffusion method; type: functional; how it was run: as §1
Penicillium italicum = assay: Antimicrobial activity against Penicillium italicum at 1 to 5 ug/ml by agar well diffusion method; type: functional; how it was run: as §1
Staphylococcus aureus = assay: Antimicrobial activity against Staphylococcus aureus at 1 to 5 ug/ml by agar well diffusion method; type: functional; how it was run: as §1
[1] = system: Syncephalastrum racemosum; assay: Antimicrobial activity against Syncephalastrum racemosum at 1 to 5 ug/ml by agar well diffusion method; type: functional; how it was run: as §1
Pseudomonas aeruginosa = assay: Antimicrobial activity against Pseudomonas aeruginosa at 1 to 5 ug/ml by agar well diffusion method; type: functional; how it was run: as §1
Rattus norvegicus [2] = assay: Effect on circulating testosterone and dihydrotestosterone level in sc dosed Sprague-Dawley rat by radioimmunoassay relative to anastrozole; type: functional
How it was run: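 Serum testosterone and DHT were measured by RIA in ether extracts of serum (0.5 mL serum, 2 mL diethyl ether, 60 s shaking), without chromatography, in rats dosed at several levels. Relative potency is the ED50 of anastrozole divided by the ED50 of the test agent, where ED50 is the dose giving 50% of the pharmacological response.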

Rattus norvegicus [3] = assay: Effect on circulating testosterone and dihydrotestosterone level in sc dosed Sprague-Dawley rat by radioimmunoassay; type: functional
How it was run: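 Rats were given a range of doses of the 5α-reductase inhibitors. Serum testosterone and DHT were measured by radioimmunoassay with specific antisera, without prior chromatography. Serum (0.5 mL) was extracted with 2 mL peroxide-free diethyl ether by shaking for 60 s. Levels were compared with vehicle-treated controls, and ED50 was derived.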

Rattus norvegicus [4] = organism: Rattus norvegicus; assay: Acute toxicity in albino rat; type: organism-based; conditions: in vivo
How it was run: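 Male albino rats received injections of increasing doses. LD50 and LD90, the doses killing 50% and 90% of the animals, were calculated by the Austen and Brocklehurst method.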

SMILES: COc1ccc(N/N=C(\C(=O)c2ccc(Cl)cc2)c2nc(C)cc(=O)[nH]2)cc1
- diameter of the inhibition zone (DIZ) (Candida albicans): 0 cm
- diameter of the inhibition zone (DIZ) (Bacillus subtilis): 0 cm
- diameter of the inhibition zone (DIZ) (Aspergillus fumigatus): 0 cm
- diameter of the inhibition zone (DIZ) (Escherichia coli): 0 cm
- diameter of the inhibition zone (DIZ) (Penicillium italicum): 0 cm
- diameter of the inhibition zone (DIZ) (Staphylococcus aureus): 0 cm
- diameter of the inhibition zone (DIZ) [1]: 0 cm
- diameter of the inhibition zone (DIZ) (Pseudomonas aeruginosa): 0 cm

SMILES: Cc1cccc(N/N=C(\C(=O)c2ccc(Cl)cc2)c2nc(C)cc(=O)[nH]2)c1
- Ratio ED50 (Rattus norvegicus [2]): 6.264
- diameter of the inhibition zone (DIZ) (Candida albicans): 0 cm
- diameter of the inhibition zone (DIZ) (Bacillus subtilis): 0 cm
- diameter of the inhibition zone (DIZ) (Aspergillus fumigatus): 0 cm
- diameter of the inhibition zone (DIZ) (Escherichia coli): 0 cm
- diameter of the inhibition zone (DIZ) (Penicillium italicum): 0 cm
- ED50 (Rattus norvegicus [3]): 0.174 µg/kg
- diameter of the inhibition zone (DIZ) (Staphylococcus aureus): 0 cm
- diameter of the inhibition zone (DIZ) [1]: 0 cm
- diameter of the inhibition zone (DIZ) (Pseudomonas aeruginosa): 0 cm
- LD50 (Rattus norvegicus [4]): 2555 µg/kg
- LD90 (Rattus norvegicus [4]): 3.98654 mg/kg

SMILES: Cc1cc(=O)[nH]c(/C(=N/Nc2ccc(Cl)cc2)C(=O)c2ccc(Cl)cc2)n1
- Ratio ED50 (Rattus norvegicus [2]): 1.784
- diameter of the inhibition zone (DIZ) (Candida albicans): 0 cm
- diameter of the inhibition zone (DIZ) (Bacillus subtilis): 0 cm
- diameter of the inhibition zone (DIZ) (Aspergillus fumigatus): 0 cm
- diameter of the inhibition zone (DIZ) (Escherichia coli): 0 cm
- diameter of the inhibition zone (DIZ) (Penicillium italicum): 0 cm
- ED50 (Rattus norvegicus [3]): 0.611 µg/kg
- diameter of the inhibition zone (DIZ) (Staphylococcus aureus): 0 cm
- diameter of the inhibition zone (DIZ) [1]: 0 cm
- diameter of the inhibition zone (DIZ) (Pseudomonas aeruginosa): 0 cm
- LD50 (Rattus norvegicus [4]): 2345.37 µg/kg
- LD90 (Rattus norvegicus [4]): 3.12376 mg/kg

SMILES: Cc1cc(=O)[nH]c(/C(=N/Nc2cccc(Cl)c2)C(=O)c2ccc(Cl)cc2)n1
- Ratio ED50 (Rattus norvegicus [2]): 1.844
- diameter of the inhibition zone (DIZ) (Candida albicans): 0 cm
- diameter of the inhibition zone (DIZ) (Bacillus subtilis): 0 cm
- diameter of the inhibition zone (DIZ) (Aspergillus fumigatus): 0 cm
- diameter of the inhibition zone (DIZ) (Escherichia coli): 0.1 cm
- diameter of the inhibition zone (DIZ) (Penicillium italicum): 0 cm
- ED50 (Rattus norvegicus [3]): 0.591 µg/kg
- diameter of the inhibition zone (DIZ) (Staphylococcus aureus): 0 cm
- diameter of the inhibition zone (DIZ) [1]: 0 cm
- diameter of the inhibition zone (DIZ) (Pseudomonas aeruginosa): 0 cm
- LD50 (Rattus norvegicus [4]): 2133.45 µg/kg
- LD90 (Rattus norvegicus [4]): 2.98032 mg/kg

SMILES: Cc1cc(=O)[nH]c(/C(=N/Nc2cccc([N+](=O)[O-])c2)C(=O)c2ccc(Cl)cc2)n1
- Ratio ED50 (Rattus norvegicus [2]): 5.798
- diameter of the inhibition zone (DIZ) (Candida albicans): 0 cm
- diameter of the inhibition zone (DIZ) (Bacillus subtilis): 0.1 cm
- diameter of the inhibition zone (DIZ) (Aspergillus fumigatus): 0 cm
- diameter of the inhibition zone (DIZ) (Escherichia coli): 0.1 cm
- diameter of the inhibition zone (DIZ) (Penicillium italicum): 0 cm
- ED50 (Rattus norvegicus [3]): 0.188 µg/kg
- diameter of the inhibition zone (DIZ) (Staphylococcus aureus): 0.6 cm
- diameter of the inhibition zone (DIZ) [1]: 0 cm
- diameter of the inhibition zone (DIZ) (Pseudomonas aeruginosa): 0 cm
- LD50 (Rattus norvegicus [4]): 2553.48 µg/kg
- LD90 (Rattus norvegicus [4]): 3.30012 mg/kg

SMILES: Cc1cc(=O)[nH]c(/C(=N/Nc2ccc([N+](=O)[O-])cc2)C(=O)c2ccc(Cl)cc2)n1
- Ratio ED50 (Rattus norvegicus [2]): 2.28
- diameter of the inhibition zone (DIZ) (Candida albicans): 0 cm
- diameter of the inhibition zone (DIZ) (Bacillus subtilis): 0 cm
- diameter of the inhibition zone (DIZ) (Aspergillus fumigatus): 0 cm
- diameter of the inhibition zone (DIZ) (Escherichia coli): 0.1 cm
- diameter of the inhibition zone (DIZ) (Penicillium italicum): 0 cm
- ED50 (Rattus norvegicus [3]): 0.478 µg/kg
- diameter of the inhibition zone (DIZ) (Staphylococcus aureus): 0.6 cm
- diameter of the inhibition zone (DIZ) [1]: 0 cm
- diameter of the inhibition zone (DIZ) (Pseudomonas aeruginosa): 0 cm
- LD50 (Rattus norvegicus [4]): 2345.23 µg/kg
- LD90 (Rattus norvegicus [4]): 3.29098 mg/kg

SMILES: CCOC(=O)c1ccc(N/N=C(\C(=O)c2ccc(Cl)cc2)c2nc(C)cc(=O)[nH]2)cc1
- Ratio ED50 (Rattus norvegicus [2]): 5.505
- diameter of the inhibition zone (DIZ) (Candida albicans): 0 cm
- diameter of the inhibition zone (DIZ) (Bacillus subtilis): 0 cm
- diameter of the inhibition zone (DIZ) (Aspergillus fumigatus): 0 cm
- diameter of the inhibition zone (DIZ) (Escherichia coli): 0 cm
- diameter of the inhibition zone (DIZ) (Penicillium italicum): 0 cm
- ED50 (Rattus norvegicus [3]): 0.198 µg/kg
- diameter of the inhibition zone (DIZ) (Staphylococcus aureus): 0 cm
- diameter of the inhibition zone (DIZ) [1]: 0 cm
- diameter of the inhibition zone (DIZ) (Pseudomonas aeruginosa): 0 cm
- LD50 (Rattus norvegicus [4]): 2341.33 µg/kg
- LD90 (Rattus norvegicus [4]): 3.21717 mg/kg

SMILES: CC(C)(C#N)c1cc(Cn2cncn2)cc(C(C)(C)C#N)c1 [ANASTROZOLE]
- Ratio ED50 (Rattus norvegicus [2]): 1

SMILES: O=C(N[C@H](CO)[C@H](O)c1ccc([N+](=O)[O-])cc1)C(Cl)Cl [CHLORAMPHENICOL]
- diameter of the inhibition zone (DIZ) (Bacillus subtilis): 1.1 cm
- diameter of the inhibition zone (DIZ) (Escherichia coli): 0.6 cm
- diameter of the inhibition zone (DIZ) (Staphylococcus aureus): 0.6 cm
- diameter of the inhibition zone (DIZ) (Pseudomonas aeruginosa): 1.1 cm

SMILES: CN(C/C=C/C#CC(C)(C)C)Cc1cccc2ccccc12 [TERBINAFINE]
- diameter of the inhibition zone (DIZ) (Candida albicans): 0.6 cm
- diameter of the inhibition zone (DIZ) (Aspergillus fumigatus): 1.1 cm
- diameter of the inhibition zone (DIZ) (Penicillium italicum): 1.1 cm
- diameter of the inhibition zone (DIZ) [1]: 1.1 cm
